These results are taken from article PMC3306481 (Clinical Cancer Research, 2012).

The conditions of data set [1]: for Maximum tolerated dose (MTD): 21-day cycles (DL 7).
The subject of data set [2] is refractory solid tumors and lymphoid malignancies. The data set is described as follows: Phase I trial: tumor response by RECIST 1.0. It is filed as in vivo, human.
Data set [3] in a line: Veliparib plasma pharmacokinetics. The data set is classed as in vivo, human. The method in brief: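 The oral test compound was dosed once daily at 20–60 mg with oral alkylator 50 or 100 mg daily. Plasma was sampled pre-dose and 0.5, 1, 1.5, 2, 3, 4, 6, 8 and 24 h post-dose on cycle 1 day 1 and on the last dosing day (7, 14 or 21). Blood was spun at 1,000 × g and plasma held at -70°C. Levels were read by LC-MS validated to FDA guidelines. Days were compared by two-tailed paired exact Wilcoxon test, with P < 0.05 taken as significant.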

Data set [4] concerns poly(ADP-ribose) (PAR), a product of PARP. The data set is described as follows: PAR levels in tumor biopsies. To be noted: all five patients with paired pre- and post-dose biopsies, after 7 or 21 days of treatment; with cyclophosphamide. The data set is classed as in vivo, human.
Another data set relates to γH2AX. The experiment in a line: γH2AX levels in circulating tumor cells. It is filed as in vivo, human. To be noted: day 2 of cycle 1; of nine patients with detectable CTCs; with cyclophosphamide. The method in brief:
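During cycle 1, patients took the oral test compound once daily (20–60 mg) with daily oral alkylator (50 or 100 mg). Circulating tumour cells were scored for γH2AX positivity by a validated immunofluorescence assay run to standard operating procedures and compared with each patient's baseline.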

For data set [5] the following is noted: high-dose veliparib, preclinical model; cited from earlier work.
The conditions of data set [6]: studies conducted with veliparib; cited from earlier work.
In another data set the test system is PARP. As to conditions: 24 hours after a single 50 mg dose; phase 0 trial; cited from earlier work.

Where two headings read alike, the source gives them in different places.

As to `O=P1(N(CCCl)CCCl)NCCCO1` (centres unmarked) [cyclophosphamide], the “Maximum tolerated dose (MTD)” value in data set [1] (cyclophosphamide daily with veliparib 60 mg daily) is 50 mg.
As to `C[C@]1(c2nc3c(C(N)=O)cccc3[nH]2)CCCN1` [veliparib, Veliparib], the “Total No. of cycles” value in data set [2] (partial response, patient 15, breast cancer, dose level 5, with cyclophosphamide) stood at 4 cycles. Further, the “Patients with prolonged stable disease among patients with known BRCA mutations” value in data set [2] (thirteen patients with known BRCA mutations, with cyclophosphamide) was “three”. Besides, the “Patients with partial response” value in data set [2] (veliparib with metronomic cyclophosphamide, 35 patients enrolled, RECIST 1.0) was “Seven”. Moreover, the “Changes in PK parameters between baseline and day 7, 14, or 21” value in data set [3] (co-administered metronomic cyclophosphamide) is “No statistically significant changes”. Further, the half-life (in general, the time in which the quantity being followed falls by half) in data set [3] (human, plasma, oral) is 5 ± 1.5 h. The “PK behavior of veliparib at DL 5 compared with other DLs” value in data set [3] (three patients on DL 5 (100 mg cyclophosphamide)) is on record as “not different”. In data set [4], the “Decrease in PAR levels in tumor biopsies” value is recorded as “greater than 80%”. The “Patients with an increased percentage of γH2AX-positive CTCs” value in the data set on γH2AX was “Seven”. Moreover, the “Tolerability of the study regimen” value in data set [1] (in vivo) is listed as “well tolerated”. In data set [1] (veliparib daily with cyclophosphamide 50 mg daily), the “Maximum tolerated dose (MTD)” value was 60 mg. Further, in data set [5], the Seizures entry was “caused seizures”. The “Cardiac toxicity related to study drug” value in data set [6] was “no indication of cardiac toxicity”. The “Inhibition of PARP activity in tumor biopsies” value in the data set on PARP is “greater than 48%”.
